Measurements: ChEMBL document CHEMBL1177671, “Synthesis and cytotoxic activity of a new potential DNA bisintercalator: 1,4-Bis{3-[N-(4-chlorobenzo[g]phthalazin-1-yl)aminopropyl]}piperazine” (Bioorg Med Chem, 2010)

Experiments:
SF-268 = assay: Cytotoxicity against human SF268 cells after 72 hrs by XTT assay; assay type: functional, cell-based; conditions: SF-268, 72 h
Summary of the method: (§1)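 Cells grown in DMEM with 10% heat-inactivated FBS, 2 mM L-glutamine, penicillin/streptomycin at 37 °C, 5% CO2, and tested Mycoplasma-negative. 1.5 × 10³ cells per well were exposed to compound over 10^-4 to 10^-9 M for 72 h at 37 °C, then read by XTT proliferation assay. Done in triplicate; IC50 is the concentration giving 50% proliferation inhibition versus untreated controls.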

MCF7 = assay: Cytotoxicity against human MCF7 cells after 72 hrs by XTT assay; assay type: functional, cell-based; conditions: MCF7, 72 h; summary of the method: as §1
HT-29 = assay: Cytotoxicity against human HT-29 cells after 72 hrs by XTT assay; assay type: functional, cell-based; conditions: HT-29, 72 h; summary of the method: as §1
NCI-H460 = assay: Cytotoxicity against human NCI-H460 cells after 72 hrs by XTT assay; assay type: functional, cell-based; conditions: NCI-H460, 72 h; summary of the method: as §1
Calf thymus DNA = assay: Binding affinity to calf thymus DNA assessed as change in melting temperature; assay type: nucleic-acid assay; conditions: Bos taurus
Summary of the method: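 ct-DNA sonicated, filtered (0.45 µm) and held in sodium cacodylate buffer, I = 0.05 mol dm^-3, pH 7.0, at 7.5 × 10^-6 M base pairs. Melting was followed by absorbance at 260 nm versus temperature with increasing ligand, ligand absorbance subtracted and normalised. Tm is the transition midpoint (first-derivative maximum or tangent method). ΔTm = Tm(complex) − Tm(free DNA), averaged over ≥3 runs, error 0.5 °C.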

Row | Tm (Calf thymus DNA) | Structure (SMILES) | IC50 (SF-268) | IC50 (MCF7) | IC50 (HT-29) | IC50 (NCI-H460)
1 | – | c1ccc(CCNc2nnc(NCCc3ccccc3)c3cc4ccccc4cc23)cc1 | 2630 nM | 2570 nM | 2950 nM | 1830 nM
2 | – | CCCCCNc1nnc(NCCCCC)c2cc3ccccc3cc12 | 2700 nM | 2570 nM | 2700 nM | 2370 nM
3 | – | Clc1nnc(NCCCN2CCN(CCCNc3nnc(Cl)c4cc5ccccc5cc34)CC2)c2cc3ccccc3cc12 | 665 nM | 863 nM | 497 nM | 742 nM
4 | – | CCCCNc1nnc(Cl)c2cc3ccccc3cc12 | 88000 nM | > 100000 nM | > 100000 nM | 85500 nM
5 | – | CCCCNc1nnc(NCCCC)c2cc3ccccc3cc12 | 2630 nM | 2470 nM | 2350 nM | 2030 nM
6 | – | NCCCN1CCN(CCCNc2nnc(Cl)c3cc4ccccc4cc23)CC1 | 12600 nM | 9200 nM | 10500 nM | 8800 nM
7 | 20.6 °C | COc1cccc2c1C(=O)c1c(O)c3c(c(O)c1C2=O)C[C@@](O)(C(=O)CO)C[C@@H]3O[C@H]1C[C@H](N)[C@H](O)[C@H](C)O1 [DOXORUBICIN] | 220 nM | 324 nM | 280 nM | 264 nM
